ChEMBL document CHEMBL4706589, “Discovery of 5-bromo-4-phenoxy-N-phenylpyrimidin-2-amine derivatives as novel ULK1 inhibitors that block autophagy and induce apoptosis in non-small cell lung cancer” (Eur J Med Chem, 2020)
The source made the active and inactive calls. No cut-off for these calls is given here.

Experiments:
[1] = molecular target: T1, Serine/threonine-protein kinase ULK1 (Homo sapiens) (UniProt O75385); experiment: Inhibition of human ULK1 in human A549 cells under normal condition assessed as decrease in phosphorylated-Atg13 (ser318) level by immunoblotting analysis; format: cell-based
T1 sequence (whole entry): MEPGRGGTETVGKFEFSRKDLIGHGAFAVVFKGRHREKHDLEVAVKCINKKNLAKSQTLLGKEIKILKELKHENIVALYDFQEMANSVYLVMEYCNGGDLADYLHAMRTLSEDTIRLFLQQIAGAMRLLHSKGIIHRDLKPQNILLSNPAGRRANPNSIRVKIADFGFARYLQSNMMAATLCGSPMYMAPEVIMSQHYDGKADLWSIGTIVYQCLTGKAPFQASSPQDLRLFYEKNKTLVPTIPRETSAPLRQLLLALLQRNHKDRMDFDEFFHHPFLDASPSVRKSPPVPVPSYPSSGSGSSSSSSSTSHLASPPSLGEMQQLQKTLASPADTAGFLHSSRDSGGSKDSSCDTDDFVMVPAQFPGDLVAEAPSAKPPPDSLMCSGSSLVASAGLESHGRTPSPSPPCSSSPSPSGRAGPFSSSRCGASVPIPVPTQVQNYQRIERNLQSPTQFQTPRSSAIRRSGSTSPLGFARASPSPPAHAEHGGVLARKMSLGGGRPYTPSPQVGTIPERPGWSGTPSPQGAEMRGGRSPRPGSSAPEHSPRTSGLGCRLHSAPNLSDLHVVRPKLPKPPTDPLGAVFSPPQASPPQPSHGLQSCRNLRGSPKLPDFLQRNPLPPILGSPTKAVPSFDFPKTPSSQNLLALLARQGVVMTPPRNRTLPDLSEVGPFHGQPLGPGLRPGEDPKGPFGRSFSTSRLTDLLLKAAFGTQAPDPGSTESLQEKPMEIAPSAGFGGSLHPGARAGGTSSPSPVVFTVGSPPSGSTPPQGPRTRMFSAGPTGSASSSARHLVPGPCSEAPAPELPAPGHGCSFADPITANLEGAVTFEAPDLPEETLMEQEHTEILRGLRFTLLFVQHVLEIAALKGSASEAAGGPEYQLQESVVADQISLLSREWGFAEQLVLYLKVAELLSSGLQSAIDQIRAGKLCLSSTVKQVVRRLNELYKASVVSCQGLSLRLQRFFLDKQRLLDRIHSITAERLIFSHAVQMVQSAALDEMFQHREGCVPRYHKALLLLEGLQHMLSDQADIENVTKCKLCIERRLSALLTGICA
Outline: (§1)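 Treated A549 cells, adherent and floating, were collected and lysed in RIPA buffer with protease and phosphatase inhibitors. Lysates were spun at 12,000 g, 4 °C, 15 min, and protein measured by BCA. Proteins were run on SDS-PAGE and moved to nitrocellulose, blocked 1 h in TBST with 5% skim milk, and probed overnight at 4 °C with primary antibodies. HRP secondary antibody was applied 1 h at room temperature, with ECL detection.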

[2] = test system: HL-60; experiment: Antiproliferative activity against human HL60 cells assessed as reduction in cell viability after 24 hrs by MTT assay; format: functional, cell-based; conditions: HL-60, 24 h
Outline: (§2)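 Cells seeded at 5.5 × 10⁴ cells/mL in 96-well plates and grown 24 h before exposure to graded compound concentrations. Viability read by MTT after 24 h. A549, MCF-7 and MDA-MB-468 were kept in DMEM with 10% FBS under 5% CO₂; HL60 and U937 in RPMI 1640 with 10% FBS. IC50 taken as mean of triplicate tests.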

[3] = molecular target: T1, Serine/threonine-protein kinase ULK1 (Homo sapiens); experiment: Inhibition of recombinant human ULK1 at 10 uM preincubated for 60 mins followed by substrate addition and measured after 30 mins by ADP-glo assay; conditions: time 90.0 min
Outline: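 Recombinant ULK1 activity was measured by ADP-Glo luminescence of ADP formed, in 40 mM Tris pH 7.5, 20 mM MgCl₂, 0.1 mg/ml BSA and […]. After the kinase reaction, plates were mixed 2 min and held 40 min at room temperature. Detection reagent was then added for 30 min at room temperature before luminescence was read.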

[4] = molecular target: T1, Serine/threonine-protein kinase ULK1 (Homo sapiens); experiment: Inhibition of human ULK1 in human A549 cells under nutrient starvation condition assessed as decrease in phosphorylated-Beclin 1(ser15) level by immunoblotting analysis; format: cell-based; outline: as §1
[5] = test system: A549; experiment: Antiproliferative activity against human A549 cells assessed as reduction in cell viability after 24 hrs by MTT assay; format: functional, cell-based; conditions: A549, 24 h; outline: as §2
[6] = molecular target: T1, Serine/threonine-protein kinase ULK1 (Homo sapiens); experiment: Inhibition of ULK1 mediated autophagy in human A549 cells assessed as reduction in conversion of LC3 1 to LC3-2 at 2 to 8 uM measured after 1 hrs by Western blot analysis; format: cell-based; conditions: dose 2-8 µM; outline: as §1
[7] = test system: U-937; experiment: Antiproliferative activity against human U937 cells assessed as reduction in cell viability after 24 hrs by MTT assay; format: functional, cell-based; conditions: U-937, 24 h; outline: as §2
[8] = test system: MDA-MB-468; experiment: Antiproliferative activity against human MDA-MB-468 cells assessed as reduction in cell viability after 24 hrs by MTT assay; format: functional, cell-based; conditions: MDA-MB-468, 24 h; outline: as §2
[9] = molecular target: T1, Serine/threonine-protein kinase ULK1 (Homo sapiens); experiment: Induction of downregulation of ULK1-mediated autophagy in human A549 cells assessed as phosphorylation at Ser317 preincubated for 24 hrs by Western blot analysis; format: cell-based; conditions: dose microM <=8, time 24.0 hrs; outline: as §1
[10] = molecular target: T1, Serine/threonine-protein kinase ULK1 (Homo sapiens); experiment: Inhibition of human ULK1 in human A549 cells under normal condition assessed as decrease in phosphorylated-Beclin 1(ser15) level by immunoblotting analysis; format: cell-based; outline: as §1
[11] = test system: A549; experiment: Induction of apoptosis in human A549 cells assessed as increase in caspase 3 protein expression at 2 to 8 uM by Western blot analysis; format: functional, cell-based; conditions: dose 2-8 µM; outline: as §1
[12] = test system: A549; experiment: Induction of apoptosis in human A549 cells assessed as increase in Bax protein expression at 2 to 8 uM by Western blot analysis; format: functional, cell-based; conditions: dose 2-8 µM; outline: as §1
[13] = test system: MCF7; experiment: Antiproliferative activity against human MCF-7 cells assessed as reduction in cell viability after 24 hrs by MTT assay; format: functional, cell-based; conditions: MCF7, 24 h; outline: as §2
[14] = test system: A549; experiment: Induction of apoptosis in human A549 cells assessed as morphological changes upto 8 uM incubated for 24 hrs in dark by Hoechst 33258 staining based fluorescence microscopy; conditions: dose microM <=8, time 24.0 hrs
[15] = molecular target: T1, Serine/threonine-protein kinase ULK1 (Homo sapiens); experiment: Inhibition of ULK1 mediated autophagy in human A549 cells assessed as p62 degradation at 2 to 8 uM measured after 1 hrs by Western blot analysis; format: cell-based; conditions: dose 2-8 µM; outline: as §1
[16] = molecular target: T1, Serine/threonine-protein kinase ULK1 (Homo sapiens); experiment: Inhibition of ULK1 mediated autophagy in human A549 cells transfected with GFP-mRFP-LC3 assessed as increase in LC3 puncta measured after 6 hrs by fluorescence microscopic analysis; format: cell-based
Outline: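 A549 cells were transfected with GFP/mRFP-LC3 for 6 h. Transfected cells were used 24 h later, and LC3 puncta were examined by fluorescence microscopy.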

[17] = molecular target: T1, Serine/threonine-protein kinase ULK1 (Homo sapiens); experiment: Inhibition of human ULK1 in human A549 cells under nutrient starvation condition assessed as decrease in phosphorylated- Atg13 (ser318) level by immunoblotting analysis; format: cell-based; outline: as §1
[18] = test system: A549; experiment: Induction of apoptosis in human A549 cells assessed as reduction in Bcl2 protein expression at 2 to 8 uM by Western blot analysis; format: functional, cell-based; conditions: dose 2-8 µM; outline: as §1
[19] = molecular target: T1, Serine/threonine-protein kinase ULK1 (Homo sapiens); experiment: Inhibition of ULK1 mediated autophagy in human A549 cells assessed as decrease in beclin1 level at 2 to 8 uM measured after 1 hrs by Western blot analysis; format: cell-based; conditions: dose 2-8 µM; outline: as §1

Activity [1]: Active
IC50 [2]: 10.9 µM
inhibition [3]: 99.2%
inhibition [4]: Active
IC50 [5]: 1.94 µM
inhibition [6]: Active
IC50 [7]: 12.9 µM
IC50 [8]: 16.8 µM
Activity [9]: Dose-dependent effect
inhibition [10]: Active
IC50 [13]: 19.6 µM
Activity [15]: Active
Activity [16]: Active
inhibition [17]: Active
inhibition [19]: Active
Compound: COc1cc(Nc2ncc(Br)c(Oc3ccc([N+](=O)[O-])cc3F)n2)cc(OC)c1OC
Activity [11]: Active
Activity [12]: Active
Activity [14]: Dose-dependent effect
Activity [18]: Active
